From the RNAGym collection of RNA variant scans (doi:10.1126/science.aae0568)
Variants at the floor of the assay were thinned out.

B1: tRNA (parent)
chain: GUUCCGUUGGCGUAAUGGUAACGCGUCUCCCUCCUAAGGAGAAGACUGCGGGUUCGAGUCCCGUACGGAACG

Variants of: B1
Test: yeast fitness relative to wild type (ratio to wild type); higher = fitter; tRNA-Arg(CCU), competitive growth, 37 C, YPD
Outline: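 Changes in genotype frequencies gave Darwinian fitness relative to wild type. Frequencies were read by 100-nucleotide paired-end sequencing of gene amplicons before and after pooled Saccharomyces cerevisiae strains, carrying tRNA-Arg(CCU) gene variants at the native locus, were competed in YPD at 37°C for 24 hours in six replicates. A genotype was kept only with ≥ 100 starting reads, and estimates < 0.5 were set to 0.5.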

| Variant | yeast fitness |
| --- | --- |
| C5A C33G C34A A40C | 0.567 |
| C5A C34A A43C A45C C46U | 0.593 |
| C5A C22G C29A A43U | 0.574 |
| C5A C30U U35A A42G C61U G63A | 0.538 |
| C5A C22A | 0.831 |
| C5A C29U A36U C66U G67A | ≤ 0.5 |
| C5A C27A C34G U59C | 0.539 |
| C5A C22A A40G | ≤ 0.5 |
| C5A C27G C31G U59C | ≤ 0.5 |
| C5A C30G C31G U32C G63A | ≤ 0.5 |
| C5A C34U A36C A40C | ≤ 0.5 |
| C5A C22U U53C U59G C61G C62U | ≤ 0.5 |
| C5A C22G U47C | ≤ 0.5 |
| C5A C30U G68A | ≤ 0.5 |
| C5A C33U C62A | 0.542 |
| C5A C46U C55U | 0.763 |
| C5A C34U C61G | ≤ 0.5 |
| C5A C31U G68A | 0.639 |
| C5A C29A A45U C62G C66G | ≤ 0.5 |
| C5A C24U C46A | 0.519 |
| C5A C30A | 0.767 |
| C5A C30G | 0.608 |
| C5A C31U U35C A69U | 0.539 |
| C5A C31U C55U | 0.6 |

| Variant | yeast fitness |
| --- | --- |
| C5A C24U U35C | ≤ 0.5 |
| C5A C11U U13C | 0.57 |
| C5A C33G A42C | ≤ 0.5 |
| C5A C31U U35C G50A | 0.565 |
| C5A C33U G50A G52C A65C | ≤ 0.5 |
| C5A C33U C61U | ≤ 0.5 |
| C5A C22A G50C A69C | 0.845 |
| C5A C30G C31G A65C | ≤ 0.5 |
| C5A C24U U35C C61A | ≤ 0.5 |
| C5A C31G G51A | 0.577 |
| C5A C22G C24G C31U A43U G48A | 0.544 |
| C5A C11U C31G | 0.558 |
| C5A C22G A37C A40C | 0.736 |
| C5A C30A A57G | 0.565 |
| C5A C11G C33A G38A | 0.552 |
| C5A C34A | 0.606 |
| C5A C34G | 0.589 |
| C5A C55U | 0.707 |
| C5A C55A | 0.655 |
| C5A C24G A65G C66U | ≤ 0.5 |
| C5A C11U U13G C29G C33A C46A | 0.575 |
| C5A C11G C27A C34U G39A | 0.683 |
| C5A C11G C33A G38A C46G A70U | ≤ 0.5 |
| C5A C55A G56C | ≤ 0.5 |

| Variant | yeast fitness |
| --- | --- |
| C5A C11G G17A A37U C49A | ≤ 0.5 |
| C5A C31U G58C U64C A70G | 0.576 |
| C5A C24U G25C C30G | ≤ 0.5 |
| C5A C24G C29G A40C | ≤ 0.5 |
| C5A C11G A37U C49A | 0.515 |
| C5A C24G G56A C62A | ≤ 0.5 |
| C5A C34G G58A G67A | ≤ 0.5 |
| C5A C24G A36C A70C | ≤ 0.5 |
| C5A C24U G25C C30G G50C G56A A65U | ≤ 0.5 |
| C5A C31U C34U C60G G63A | ≤ 0.5 |
| C5A C11G A21U G44C A57U | ≤ 0.5 |
| C5A C46A A69U | 0.738 |
| C5A C34U A40G | 0.727 |
| C5A C49A U53G | ≤ 0.5 |
| C5A C11G A45C C66G G68C | ≤ 0.5 |
| C5A C31A C46A G50C | ≤ 0.5 |
| C5A C22U C27G C30G A57U | ≤ 0.5 |
| C5A C22G C24G C31U A43U G48A A69U | 0.507 |
| C5A C49U A65C | 0.614 |
| C5A C29A A57G | ≤ 0.5 |
| C5A C31A C46G | ≤ 0.5 |
| C5A C11U C29U C31U A42C A69C | ≤ 0.5 |
| C5A C62U A70C | 0.616 |
| C5A C34A C46U | 0.553 |

| Variant | yeast fitness |
| --- | --- |
| C5A C31G C46A | 0.54 |
| C5A C11U C46U G50C | 0.709 |
| C5A G6A | 0.808 |
| C5A C29G A36U A43G | ≤ 0.5 |
| C5A C34G A37G | ≤ 0.5 |
| C5A C22U G39A C61U | 0.503 |
| C5A C11U | 0.856 |
| C5A C66A | 0.679 |
| C5A C66U | 0.857 |
| C5A C30U U59C C62A | ≤ 0.5 |
| C5A C24U C62A A69C | ≤ 0.5 |
| C5A C62U A69C | 0.738 |
| C5A C29A C34G | ≤ 0.5 |
| C5A C27U G39C C49U C55U | ≤ 0.5 |
| C5A C31G A37G U59A A70C | ≤ 0.5 |
| C5A C27U C46U | 0.739 |
| C5A C29A | 0.612 |
| C5A C11U C30A A57G | ≤ 0.5 |
| C5A C24G A65U | 0.694 |
| C5A C24A U26G A43C A69U | ≤ 0.5 |
| C5A C62U C66G | ≤ 0.5 |
| C5A C11U G18C U19A C27A C33A C61G A70G | ≤ 0.5 |
| C5A C24U A36C C66U | ≤ 0.5 |
| C5A C33U U53C | ≤ 0.5 |

| Variant | yeast fitness |
| --- | --- |
| C5A C60G G67A | ≤ 0.5 |
| C5A C22U C27G C30G A45U C62A | ≤ 0.5 |
| C5A C27U G39A A40G | 0.577 |
| C5A C33G A65U | ≤ 0.5 |
| C5A C30A A36U G41C G51C | 0.65 |
| C5A C24U | 0.71 |
| C5A C24G | 0.621 |
| C5A C33U G56A | ≤ 0.5 |
| C5A C34A G68C | ≤ 0.5 |
| C5A C62A | 0.743 |
| C5A C62G | 0.778 |
| C5A C24G C62A | ≤ 0.5 |
| C5A C11G A21U C60G G67A | ≤ 0.5 |
| C5A C22U G51C | ≤ 0.5 |
| C5A C34U A36C A40C C55A C66U | ≤ 0.5 |
| C5A C24U C29U C30A A37C A65C | 0.549 |
| C5A C11G G38C G58C | ≤ 0.5 |
| C5A C34A A40U A43G C62U | ≤ 0.5 |
| C5A C11U C34A A40U A42U G68A | ≤ 0.5 |
| C5A C24G A70U | ≤ 0.5 |
| C5A C34G A43C | ≤ 0.5 |
| C5A C11G A57G | ≤ 0.5 |
| C5A C24G U26A C29G A43U | ≤ 0.5 |
| C5A C24U G51A | ≤ 0.5 |

| Variant | yeast fitness |
| --- | --- |
| C5A C22U C29U A42U | ≤ 0.5 |
| C5A C22G C27G A36U A40C | ≤ 0.5 |
| C5A C49U A65U G67C | ≤ 0.5 |
| C5A C27U G38A | 0.565 |
| C5A C22U C31G C60A | ≤ 0.5 |
| C5A C22G C29G C31G | 0.627 |
| C5A C11U C31U C49G C61A | ≤ 0.5 |
| C5A C30U U54A | 0.537 |
| C5A C24U C29U C33U C34G A42U G58A | ≤ 0.5 |
| C5A C22G U26A A57C G67A A69U | ≤ 0.5 |
| C5A C29G G41A A43U | 0.659 |
| C5A C22G C27G A36U A40C G67A | ≤ 0.5 |
| C5A C30U C62G G68A | ≤ 0.5 |
| C5A C33A A65U | ≤ 0.5 |
| C5A C46A G56C | ≤ 0.5 |
| C5A C22G C29G C31G C61A | 0.529 |
| C5A C61U | 0.966 |
| C5A C31G G56C G58C G63A | ≤ 0.5 |
| C5A C22G C49U A57C | 0.779 |
| C5A C11G A21U U28C | ≤ 0.5 |
| C5A C27U G39C C49U | 0.526 |
| C5A C24G U26A C29G U32A C49U | ≤ 0.5 |
| C5A C46A G56C A70G | ≤ 0.5 |
| C5A C24U G67U A69C | 0.517 |

| Variant | yeast fitness |
| --- | --- |
| C5A C31G A42G | ≤ 0.5 |
| C5A C22A C24A U26C | ≤ 0.5 |
| C5A C11G A42U U53A | ≤ 0.5 |
| C5A C22U G39A A69U | ≤ 0.5 |
| C5A C30G A43C | ≤ 0.5 |
| C5A C31U G51C | 0.807 |
| C5A C22A C33U A36C | 0.502 |
| C5A C27U | 0.815 |
| C5A C27A U28G | 0.617 |
| C5A C31G A37G | 0.538 |
| C5A C24U A36C | ≤ 0.5 |
| C5A C33G A40G | 0.521 |
| C5A C11G C29U A36U G50C U54G | ≤ 0.5 |
| C5A C30A C31G A37U C55U A57C C61A | 0.55 |
| C5A C27A C46A C49A C55A | ≤ 0.5 |
| C5A C11G G41C C66U | ≤ 0.5 |
| C5A C31U A40G C49U A70U | ≤ 0.5 |
| C5A G6A U7A A43U G44A C46A G63A G68C A69G | 0.532 |
| C5A C60U C66U | ≤ 0.5 |
| C5A C24U A43C G58A | ≤ 0.5 |
| C5A C55U G63A G67C | ≤ 0.5 |
| C5A C34G U53A | ≤ 0.5 |
| C5A C22U A57G | 0.612 |
